Data from ChEMBL document CHEMBL3259813, “Design, synthesis and in vitro and in vivo antitumour activity of 3-benzylideneindolin-2-one derivatives, a novel class of small-molecule inhibitors of the MDM2-p53 interaction” (Eur J Med Chem, 2014).

Tests used:
HCT-116 [1] = assay: Antiproliferative activity against human HCT116 cells expressing wild type p53 after 48 hrs by MTT assay; settings: HCT-116, 48 h
HCT-116 [2] = assay: Antiproliferative activity against p53-deficient human HCT116 cells after 48 hrs by MTT assay; settings: HCT-116, 48 h
A549 = assay: Antiproliferative activity against human A549 cells after 48 hrs by MTT assay; settings: A549, 48 h
MCF7 = assay: Antiproliferative activity against human MCF7 cells after 48 hrs by MTT assay; settings: MCF7, 48 h
HCT-116 [3] = assay: Induction of apoptosis in human HCT116 cells after 48 hrs by propidium iodide staining-based flow cytometry; format: functional, cell-based
Procedure, shortened: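 HCT116 cells seeded at 2×10^5/well, grown 48 h, then exposed to compound for 48 h. Cells fixed overnight in 70% ice-cold ethanol, treated with RNase A (100 µg/ml, 30 min, room temperature), stained with propidium iodide (50 µg/mL final). Analysed by flow cytometry.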

HCT-116 [4] = assay: […] in human HCT116 cells assessed as accumulation at G1 phase at 50 uM after 48 hrs by propidium iodide staining-based flow cytometry (reference value: 62.5%); format: functional
Procedure, shortened: (§1)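 HCT116 (wild-type p53) seeded at 2×10^5 cells/well, cultured 48 h, then treated with compound for 48 h. Washed in cold PBS, fixed overnight in 70% ice-cold ethanol, RNase A (100 µg/ml) 30 min at room temperature, stained with propidium iodide (50 µg/mL final). Cell cycle distribution by flow cytometry.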

HCT-116 [5] = assay: […] in human HCT116 cells assessed as accumulation at S phase at 50 uM after 48 hrs by propidium iodide staining-based flow cytometry (reference value: 24.8%); format: functional; procedure, shortened: as §1
Mus musculus [6] = assay: Toxicity in BALB/c mouse allografted with mouse CT26 cells assessed as body weight at 50 mg/kg, ip qd administered for 10 days (reference value: 19.45 gm); format: organism-based; set-up: dose 50 mg/kg, route intraperitoneal; settings: in vivo, 240 h
CT26 = assay: Antitumor activity against mouse CT26 cells allografted in ip dosed BALB/c mouse assessed as tumor growth inhibition administered qd for 10 days; format: functional, organism-based
Procedure, shortened: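 CT26 cell suspension implanted s.c. in right axilla of BALB/c mice; randomised 10/group. Dosing i.p. once daily for 10 days, starting 24 h after implantation; vehicle and blank control groups. Mice sacrificed 24 h after last dose, tumours excised and weighed; inhibition = (A–B)/A×100%, A and B mean tumour weights of control and treated groups.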

HCT-116 [7] = assay: Induction of p21 expression in human HCT116 cells after 48 hrs by Western blotting analysis; format: functional, cell-based
Procedure, shortened: (§2)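 p53 wild-type HCT116 cells exposed to a range of concentrations for 48 h, lysed in Tris/NaCl/Triton X-100 buffer with protease inhibitors. Protein assayed by Bio-Rad method, separated by SDS-PAGE, transferred to PVDF, blocked in 5% non-fat milk. Primary antibody 2 h at room temperature, peroxidase secondary, ECL detection; beta-actin as loading control.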

HCT-116 [8] = assay: Induction of p53 expression in human HCT116 cells after 48 hrs by Western blotting analysis; format: functional, cell-based; procedure, shortened: as §2
HCT-116 [9] = assay: Induction of MDM2 expression in human HCT116 cells after 48 hrs by Western blotting analysis; format: functional, cell-based; procedure, shortened: as §2
Mus musculus [10] = assay: Toxicity in BALB/c mouse assessed as death at 500 mg/kg, ip up to 8 days; format: organism-based; set-up: dose 500 mg/kg, route intraperitoneal; settings: in vivo, 192 h
Procedure, shortened: (§3)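 BALB/c mice randomised into two groups of 10; single intraperitoneal dose of 500 or 1000 mg/kg in 10% DMSO. Animals monitored for death and visible signs of toxicity over 8 days.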

Mus musculus [11] = assay: Toxicity in BALB/c mouse assessed as visible side effect at 500 mg/kg, ip up to 8 days; format: organism-based; set-up: dose 500 mg/kg, route intraperitoneal; settings: in vivo, 192 h; procedure, shortened: as §3
Mus musculus [12] = assay: Toxicity in BALB/c mouse assessed as death at 1000 mg/kg, ip after 24 hrs; format: organism-based; set-up: dose 1000 mg/kg, route intraperitoneal; settings: in vivo; procedure, shortened: as §3
Mus musculus [13] = assay: Toxicity in BALB/c mouse allografted with mouse CT26 cells assessed as body weight at 100 mg/kg, ip qd administered for 10 days (reference value: 19.45 gm); format: organism-based; set-up: dose 100 mg/kg, route intraperitoneal; settings: in vivo, 240 h

Row | Structure (SMILES) | GI50 (HCT-116 [1]) [µM] | GI50 (HCT-116 [2]) [µM] | GI50 (A549) [µM] | GI50 (MCF7) [µM] | other results
1 | COc1ccc(/C=C2/C(=O)Nc3cc(F)ccc32)c(-c2ccc(C#N)cc2)c1 | 17.1 | 109 | > 100 | > 100 | –
2 | COc1ccc(/C=C2/C(=O)Nc3ccc(Cl)cc32)c(Br)c1 | 53.4 | 115 | > 100 | > 100 | –
3 | COc1ccc(/C=C2/C(=O)Nc3ccc(Cl)cc32)c(-c2ccc(Cl)cc2)c1 | 32.2 | 135 | 86.7 | > 100 | –
4 | CCCOc1ccc(/C=C2/C(=O)Nc3ccc(Cl)cc32)c(OCCC)c1 | 21 | 26.1 | 30.2 | 58.4 | –
5 | COc1ccc(/C=C2/C(=O)Nc3ccc(Cl)cc32)c(-c2ccc(C#N)cc2)c1 | 27.1 | 124 | > 100 | > 100 | –
6 | COc1cccc(/C=C2/C(=O)Nc3cc(Cl)ccc32)c1-c1ccc(C#N)cc1 | 48.3 | 110 | 81.6 | > 100 | –
7 | COc1ccc(C2=N[C@@H](c3ccc(Cl)cc3)[C@@H](c3ccc(Cl)cc3)N2C(=O)N2CCNC(=O)C2)c(OC(C)C)c1 [NUTLIN-3] | 32.1 | 55.7 | 47.6 | 48.7 | Activity (HCT-116 [3]): Dose-dependent effect; Activity (HCT-116 [4]): 53%; Activity (HCT-116 [5]): 8.7%
8 | CCCOc1ccc(/C=C2/C(=O)Nc3ccccc32)c(OCCC)c1 | 14.4 | 21.3 | 42.4 | 54 | –
9 | CC(C)Oc1ccc(/C=C2/C(=O)Nc3cc(Cl)ccc32)c(OC(C)C)c1 | 23.4 | 42 | 30.4 | 42.9 | –
10 | CC(C)Oc1ccc(/C=C2/C(=O)Nc3ccc(Cl)cc32)c(OC(C)C)c1 | 29.7 | 37.7 | 42.6 | 55.7 | –
11 | COc1ccc(/C=C2/C(=O)Nc3ccc(Cl)cc32)c(OC)c1 | 49.2 | 126 | > 100 | > 100 | –
12 | COc1ccc(/C=C2/C(=O)Nc3ccc(F)cc32)c(-c2ccc(Cl)cc2)c1 | 15.3 | 27.3 | 58.8 | > 100 | –
13 | COc1ccc(/C=C2/C(=O)Nc3ccccc32)c(OC)c1 | 13.4 | 28.1 | 52.5 | 54.1 | Activity (Mus musculus [6]): 18.95 g; TGI (CT26): Dose-dependent effect; Activity (HCT-116 [7]): Dose-dependent effect; Activity (HCT-116 [8]): Dose-dependent effect; Activity (HCT-116 [9]): Dose-dependent effect; Activity (HCT-116 [3]): Dose-dependent effect; Activity (Mus musculus [10]): Non-toxic; Activity (Mus musculus [11]): Non-toxic; Activity (Mus musculus [12]): Toxic; Activity (Mus musculus [13]): 18.91 g
14 | COc1ccc(/C=C2/C(=O)Nc3cc(F)ccc32)c(OC)c1 | 26.9 | 65.5 | > 100 | 88.4 | –
